SKN-1 inh – suppressors of acrylamide-induced Pgst-4::GFP reporter in worms, primary screen, SKN-1 inhibitor project, whole organism, uHTS, GFP/RFP fluorescence ratio, strain VP596; inhibition, % at 21.8 µM; 360,000 compounds, 0.49% hits; C. elegans VP596 Pgst-4::GFP/RFP ratio, 24 h;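 active = interference check ratio from 0.5 to 1.5 plus GFP to RFP signal ratio inhibition reaching or exceeding a fixed threshold, cut at about 30% in these data, passing the limit was not always enough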
DAGLB inh – DAGLB lipase inhibitors, primary screen, biochemical, fluorescence, HTS; HEK293T DAGLB membrane lysate, EnzChek fluorogenic substrate; 340,000 compounds, 0.059% hits; Diacylglycerol lipase-beta (Homo sapiens), Q8NCG7; inhibition, % at 5.17 µM; in the data active = inhibition above about 34%
iPSC survival up – enhancers of single-cell hiPSC survival, primary screen, ATPlite luminescence | survival enhancement, % at 20 µM | 100% = ROCK inhibitor wells, 0% = DMSO | 360,000 compounds, 0.044% hits; in the data active = survival enhancement above about 18%;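 note: cells exposed to compounds for 16 hours before the ATP read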
MT1-MMP act inh – blockers of MT1-MMP proenzyme processing, primary screen, HT1080 RFP-PRO-GFP cells, GFP/RFP fluorescence; GFP/RFP ratio fluorescence, overnight; percent of plate control window, DMSO zero; GFP/RFP ratio change, % at 20 µM; 360,000 compounds, 0.061% hits;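 active = GFP/RFP ratio change of at least 30% with cell ATP level not reduced by more than half and red fluorescence within 50% of control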
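Assay system: HT1080 RFP-PRO-GFP cells. Benchmarks: DMSO vehicle wells and RFP-L50D-GFP reporter cell wells. Times: overnight cell settling, then overnight compound exposure, 37 °C, 5% CO2. Compound: 20 µM single dose, 1% DMSO. Read-out basis: GFP/RFP fluorescence ratio.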
FAS TE block – FAS thioesterase domain inhibitors, primary screen, biochemical, fluorescence intensity, uHTS; inhibition, % at 15 µM; recombinant FAS-TE, OMFH fluorogenic substrate, fluorescence endpoint; 360,000 compounds, 0.67% hits; Fatty acid synthase (Homo sapiens), P49327;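 active = compounds whose normalised, plate-corrected inhibition of enzyme fluorescence in the single-dose primary screen is 50% or more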
FAS-TE conf – FAS thioesterase domain inhibitors, confirmation, biochemical, fluorescence intensity, single concentration | recombinant FAS-TE, OMFH fluorogenic substrate | 2,300 compounds, 45% hits | shares compounds with FAS TE block | inhibition, % at 15 µM;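 active = compounds inhibiting the enzyme by at least 50% at 15 µM in any one of the replicates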
Hits are given with their value; i = inactive; nt = no result shown. In the library only some 1.3% were active in any assay of this set; here they are far more common.

SMILES | SKN-1 inh | DAGLB inh | iPSC survival up | MT1-MMP act inh | FAS TE block | FAS-TE conf
CN(Cc1ccccc1)C(=O)COC(=O)c1cc([N+](=O)[O-])ccc1N1CCOCC1 | i | i | i | i | 92 | 91
CCCNC(=O)C1(C)CCCN(Cc2cccc(C#N)c2)C1 (centres undefined) | i | nt | i | i | i | nt
CCOC1=C2CN(S(=O)(=O)c3ccc(C)cc3)[C@H](c3ccccc3)C[C@H]2[C@H]2C(=O)N(c3ccccc3)C(=O)[C@H]2C1 | i | nt | i | i | 59 | i
CCCCNC(=O)CSc1nc2ccc(Nc3nc(N4CCOCC4)nc(N4CCOCC4)n3)cc2s1 | i | i | i | i | i | nt
COc1ccc(NC(=O)O[C@@H](C)[C@@H]2CN3CCc4c([nH]c5ccc(-c6ccc(OC)cc6)cc45)[C@@H]3C[C@@H]2N(C)C(=O)Nc2ccc(OC)cc2)cc1 | i | i | i | i | 54 | i
OC(c1ccccc1)c1ncc(-c2cccc(F)c2)[nH]1 (centres undefined) | i | nt | i | i | i | nt
CCN(CC(=O)Nc1ccccc1C(F)(F)F)C(=O)c1ccc2c(c1)NC(=O)C(C)S2 (centres undefined) | i | i | i | i | i | nt
C=C1CC(COc2ccc3c(C)c(Cl)c(=O)oc3c2)(c2ccccc2)OC1=O (centres undefined) | i | i | i | i | 53 | 46
CN(CC(O)COc1ccc2ccccc2c1)C1CCCCC1 (centres undefined) | i | i | i | i | i | nt
COc1ccc(N2C(=O)N3[C@H](c4ccc(Br)cc4)[C@@H]4C(=O)N(C(C)(C)C)C(=O)[C@@H]4[C@]3(Cc3ccccc3)C2=O)cc1 | i | i | i | i | 71 | i
CCN1C(=O)[C@H]2[C@@H](c3ccc(-c4ccccc4)c(OC)c3)N[C@@](Cc3ccccc3)(C(=O)OC)[C@H]2C1=O | i | i | i | i | 69 | i
COC(=O)c1ccc2nc(-c3ccc(C)cc3)c(Cc3cccc(Cl)c3)n2c1 | i | nt | i | i | i | nt
CS(=O)(=O)c1ccc(C(=O)OCC(=O)NC23CC4CC(CC(C4)C2)C3)cc1[N+](=O)[O-] | i | i | i | i | i | nt
O=C1C2C(c3ccccc3)(C(=O)N1c1ccc(Cl)cc1)C2(c1ccccc1)c1ccccc1 (centres undefined) | i | i | i | i | 60 | i
CCOC(=O)C1(C)CCCN(C(=O)c2ccc(OC(F)F)cc2)C1 (centres undefined) | i | nt | i | i | i | nt
O=C(NC1CCCC1)C(c1c[nH]c2ccccc12)N(C(=O)Cn1nnc(-c2ccc(Cl)cc2)n1)c1ccccc1 (centres undefined) | i | i | i | i | 64 | i
CCCSc1ccc([C@H]2N[C@@](Cc3ccccc3)(C(=O)OC)[C@H]3C(=O)N(CC)C(=O)[C@@H]23)cc1 | i | i | i | i | i | nt
O=S(=O)(Nc1ccc(-c2csc(-c3ccccc3)n2)cc1)c1ccc(F)cc1 | i | i | i | i | 58 | i
COC(=O)[C@]1(Cc2ccccc2)N[C@H](c2ccc(SC3CCCCC3)c(OC)c2)[C@@H]2C(=O)N(C)C(=O)[C@@H]21 | i | i | i | i | i | nt
COC(=O)c1c(C)c2c(C)cc3ccccn3c-2c1C(=O)OC | i | i | i | i | i | nt
Cc1ccc(NC(=O)CN(C)C(=O)c2ccc(Cl)c([N+](=O)[O-])c2)cc1 | i | i | i | i | 60 | 68
Cc1cc(C)n(C(=O)/C(C#N)=N/Nc2cc(Cl)cc(Cl)c2)n1 | i | i | i | i | 53 | i
O=C(CCSc1ccccc1Cl)Nc1cccc([N+](=O)[O-])c1 | i | i | i | i | 52 | i
CN(C(=O)c1cccc(NC(=O)Cc2ccc([N+](=O)[O-])cc2)c1)C1CCCCC1 | i | i | i | i | i | nt
O=C(CSc1ccc(Cl)cc1)N1CCN(c2ncc(C(F)(F)F)cc2Cl)CC1 | 56 | i | i | i | 53 | i
SMILES | SKN-1 inh | DAGLB inh | iPSC survival up | MT1-MMP act inh | FAS TE block | FAS-TE conf
CCN1Cc2c(/C=C/c3ccccc3)nc3ccc(OC)cc3c2N(c2cccc(Cl)c2)C1 | i | i | i | i | 77 | 85
COc1cccc(-n2c(SCC(=O)Nc3sc4c(c3C(N)=O)CCC4)nc3ccccc3c2=O)c1 | i | i | i | i | 77 | i
C[C@H](NC(=O)C1CCN(S(=O)(=O)c2ccccc2)CC1)C(=O)NCc1ccc(Cl)c(Cl)c1 | i | i | i | i | 52 | 46
O=C(COC(=O)c1cccc([N+](=O)[O-])c1)NCc1cccs1 | i | i | i | i | 52 | 63
COc1ccc2[nH]c3c(c2c1)CCN1C(=O)C(CC(=O)NC(C)(C)C)C[C@H](C(=O)N2CCOCC2)[C@@]31CCC1CCCC1 (some centres undefined) | i | i | i | i | 53 | 69
CCN(CC(=O)NCc1ccc(Cl)cc1)C(=O)/C=C/c1ccccc1 | i | i | i | i | i | nt
O=C(CN1C(=O)c2cccnc2Oc2ccc(Cl)cc21)NCCCc1ccccc1 | i | i | i | i | 55 | i
CC(=O)Nc1cccc(-c2ccnc3c2CC(C)(C(=O)NCC2CC2)O3)c1 (centres undefined) | i | nt | i | i | i | nt
Cc1nc(N2CCN(S(=O)(=O)c3ccccc3C#N)CC2)c2c(-c3cccs3)csc2n1 | i | i | i | i | 51 | i
CCOC(=O)c1sc2nc3c(SCCC#N)cc(C(=O)c4cc(F)ccc4O)cn3c(=O)c2c1C | i | i | i | i | i | nt
COC(=O)[C@@H](c1ccccc1)N(C)S(=O)(=O)c1cccc(S(=O)(=O)N(C)[C@@H](C(=O)OC)c2ccccc2)c1 | i | i | i | i | 53 | i
CC(Cc1ccccc1)=NNS(=O)(=O)c1ccc([N+](=O)[O-])cc1 | i | i | i | i | 60 | 66
CC1(C)OC(=O)C2=C(C[C@@H](C3CCCCC3)O[C@H]2c2ccc(Cl)cc2)O1 | i | nt | i | i | i | nt
O=c1cc(CN2CCN(c3ccccc3)CC2)c2ccccc2o1 | i | nt | i | i | i | nt
COc1ccc([C@@H]2C[C@H]3[C@@H](CN2S(=O)(=O)c2ccccc2)C(=O)C[C@@H](c2ccccc2)N3S(=O)(=O)c2ccc(C)cc2)cc1 | i | i | i | i | i | nt
C[C@@H]1CN([C@H](C)CO)S(=O)(=O)c2ccc(C#Cc3ccccc3F)cc2O[C@@H]1CN(C)C(=O)Cc1ccccc1 | i | i | i | i | 70 | 41
COc1cccc(N2CCc3c(C)nc4ccc(Cl)cc4c32)c1 | i | i | i | i | i | nt
COc1cc2sc3ccc(C#Cc4ccccn4)cc3c(=O)c2cc1OC | i | i | i | i | i | nt
N/C(=N\OC(=O)CCC1CCCCC1)c1cccc([N+](=O)[O-])c1 | i | i | i | i | 67 | 66
O=S1(=O)CC(NCc2ccccc2)C(Nc2ccccc2)C1 (centres undefined) | i | i | i | i | i | nt

Screening results from PubChem BioAssay.
